Data on 14 compounds can be found in ChEMBL document CHEMBL4732107, “Synthesis and anticancer activity evaluation of naphthalene-substituted triazole spirodienones” (Eur J Med Chem, 2021).

Active and inactive are the calls of the source. The calls are words filed in the database; no cut-off is given here.

As a reminder, the IC50 is the concentration that inhibits the measured activity by half.

The subject of the first series is MDA-MB-231. The experiment in a line: Induction of apoptosis in human MDA-MB-231 cells assessed as late apoptotic cells at 1 uM measured after 24 hrs by annexin V-FITC/propidium iodide staining based flow cytometry (reference value: 2.84%).
Conditions: not given
Format: functional. Background: A flow cytometer gives signals particle by particle.
With `COc1ccc(/C=C\c2cc(OC)c(OC)c(OC)c2)cc1O` [COMBRETASTATIN A4], the Activity came out at 20%.

A further series concerns MDA-MB-231. The experiment in a line: Induction of apoptosis in human MDA-MB-231 cells assessed as viable cells at 1 uM measured after 24 hrs by annexin V-FITC/propidium iodide staining based flow cytometry (reference value: 90.9%). It counts as functional. The conditions noted are these: read-out: Activity.
Consider `COc1ccc(/C=C\c2cc(OC)c(OC)c(OC)c2)cc1O` [COMBRETASTATIN A4], for which the viability at 1 µM stood at 58.6%.

The subject of another series is MDA-MB-231. The experiment in a line: Cell cycle arrest in human MDA-MB-231 cells assessed as accumulation at G1 phase at 1 uM measured after 24 hrs by propidium iodide staining based flow cytometry (reference value: 74.39%). It counts as functional.
Conditions: not given
For the compound `COc1ccc(/C=C\c2cc(OC)c(OC)c(OC)c2)cc1O` [COMBRETASTATIN A4], the Activity is 54.49%.

The test system of the next series is 4T1. The experiment in a line: Antitumor activity against mouse 4T1 cells implanted in mouse assessed as reduction in tumor weight at 1 mg/kg, ip administered daily for 12 days. It counts as functional, organism-based. The conditions noted are these: time 12.0 day. In a few lines: (§1)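 Mice bearing orthotopic 4T1 tumors were randomized into 4 groups (n = 6) once tumors reached about 100 mm2. Groups received vehicle, test compound at 1 or 2 mg/kg, or doxorubicin at 1 mg/kg, given i.p. every day. Body weight and tumor volume were recorded daily. Tumors were excised and weighed at the end, and inhibition was calculated against the saline control.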
In the case of `COc1cccc2c1C(=O)c1c(O)c3c(c(O)c1C2=O)C[C@@](O)(C(=O)CO)C[C@@H]3O[C@H]1C[C@H](N)[C@H](O)[C@H](C)O1` [DOXORUBICIN], the result was Active.

A further series concerns MDA-MB-231. The experiment in a line: Antiproliferative activity against human MDA-MB-231 cells assessed as reduction in cell viability measured after 5 days by beckman coulter counting method. The conditions noted are these: MDA-MB-231, 120 h. Format: functional, cell-based.
For the compound `O=C1C=CC2(C=C1)OCCN2c1nc(-c2cccc3ccccc23)nn1-c1ccccc1`, the half-maximal inhibitory concentration (IC50) was determined as 0.11 µM.

Take `COc1ccc(-n2nc(-c3ccc4ccccc4c3)nc2N2C(=O)C(C)OC23C=CC(=O)C=C3)cc1` (stereo not drawn): the half-inhibitory concentration (IC50) worked out at 0.05 µM.

Regarding `O=C1C=CC2(C=C1)OCC(=O)N2c1nc(-c2ccc3c(c2)Cc2ccccc2-3)nn1-c1ccccc1`, the half-inhibitory concentration (IC50) is 0.07 µM.

With `Cn1c(CCCC(=O)O)nc2cc(N(CCCl)CCCl)ccc21` [BENDAMUSTINE], the IC50 was 13.3 µM.

`Cc1ccc(-n2nc(-c3ccc4ccccc4c3)nc2N2C(=O)C(C)OC23C=CC(=O)C=C3)cc1` (stereo not drawn): the half-inhibitory concentration (IC50) was found to be 0.1 µM.

Take `Cc1ccc(-n2nc(-c3ccc4ccccc4c3)nc2N2C(=O)COC23C=CC(=O)C=C3)cc1`: the concentration for half-maximal inhibition (IC50) worked out at 0.03 µM.

For `O=C1C=CC2(C=C1)OCC(=O)N2c1nc(-c2ccc3ccccc3c2)nn1-c1ccc2ccccc2c1`, the IC50 is 0.05 µM.

On to `CC1OC2(C=CC(=O)C=C2)N(c2nc(-c3ccc4ccccc4c3)nn2-c2ccc3ccccc3c2)C1=O` (stereo not drawn), for which the IC50 was found to be 0.06 µM.

Take `O=C1C=CC2(C=C1)OCCN2c1nc(-c2ccc3ccccc3c2)nn1-c1ccccc1`: the IC50 amounted to 0.23 µM.

Turning to `O=C1C=CC2(C=C1)OCC(=O)N2c1nc(-c2ccc3c(c2)Cc2ccccc2-3)nn1-c1ccc(C(F)(F)F)cc1`, the IC50 came to 0.08 µM.

In the case of `COc1ccc(-n2nc(-c3ccc4ccccc4c3)nc2N2C(=O)COC23C=CC(=O)C=C3)cc1`, the half-maximal inhibitory concentration (IC50) worked out at 0.06 µM.

For `O=C1C=CC2(C=C1)OCC(=O)N2c1nc(-c2ccc3ccccc3c2Br)nn1-c1ccccc1`, the half-maximal inhibitory concentration (IC50) is 0.05 µM.

A further series concerns 4T1. The experiment in a line: Antitumor activity against mouse 4T1 cells implanted in mouse assessed as tumor growth inhibition at 1 mg/kg, ip administered daily for 12 days relative to control. It counts as functional. The conditions noted are these: 4T1, ip, 288 h, time 12 day, read-out: TGI. In a few lines: as §1
Take `COc1cccc2c1C(=O)c1c(O)c3c(c(O)c1C2=O)C[C@@](O)(C(=O)CO)C[C@@H]3O[C@H]1C[C@H](N)[C@H](O)[C@H](C)O1` [DOXORUBICIN]: the inhibition in vivo at 1 mg/kg was 45.1%.

In another series the test system is MDA-MB-231. The experiment in a line: Cell cycle arrest in human MDA-MB-231 cells assessed as accumulation at G2 phase at 1 uM measured after 24 hrs by propidium iodide staining based flow cytometry (reference value: 5.77%). It counts as functional.
Conditions: not given
A digest of the protocol:
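MDA-MB-231 cells were seeded at 5 × 10^5 cells/mL and treated for 24 h. They were then trypsinized and washed twice in cold PBS. Cells were resuspended in PBS, stained with PI for 15 min at room temperature in the dark, and analyzed by flow cytometry.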
Regarding `COc1ccc(/C=C\c2cc(OC)c(OC)c(OC)c2)cc1O` [COMBRETASTATIN A4], the Activity is 18.16%.

The test system of a further series is HeLa. The experiment in a line: Antiproliferative activity against human HeLa cells assessed as reduction in cell viability measured after 5 days by beckman coulter counting method. The conditions noted are these: 120 h. It counts as functional, cell-based.
On to `O=C1C=CC2(C=C1)OCCN2c1nc(-c2cccc3ccccc23)nn1-c1ccccc1`, for which the IC50 is 0.15 µM.

On to `COc1ccc(-n2nc(-c3ccc4ccccc4c3)nc2N2C(=O)C(C)OC23C=CC(=O)C=C3)cc1` (stereo not drawn), for which the IC50 stood at 0.14 µM.

As for `O=C1C=CC2(C=C1)OCC(=O)N2c1nc(-c2ccc3c(c2)Cc2ccccc2-3)nn1-c1ccccc1`, the half-inhibitory concentration (IC50) was 0.11 µM.

On to `Cn1c(CCCC(=O)O)nc2cc(N(CCCl)CCCl)ccc21` [BENDAMUSTINE], for which the half-maximal inhibitory concentration (IC50) was more than 20 µM.

As for `Cc1ccc(-n2nc(-c3ccc4ccccc4c3)nc2N2C(=O)C(C)OC23C=CC(=O)C=C3)cc1` (stereo not drawn), the IC50 stood at 0.53 µM.

Regarding `Cc1ccc(-n2nc(-c3ccc4ccccc4c3)nc2N2C(=O)COC23C=CC(=O)C=C3)cc1`, the IC50 was determined as 0.15 µM.

As for `O=C1C=CC2(C=C1)OCC(=O)N2c1nc(-c2ccc3ccccc3c2)nn1-c1ccc2ccccc2c1`, the IC50 worked out at 0.21 µM.

With `CC1OC2(C=CC(=O)C=C2)N(c2nc(-c3ccc4ccccc4c3)nn2-c2ccc3ccccc3c2)C1=O` (stereo not drawn), the IC50 is 0.3 µM.

Take `O=C1C=CC2(C=C1)OCCN2c1nc(-c2ccc3ccccc3c2)nn1-c1ccccc1`: the concentration for half-maximal inhibition (IC50) was 0.37 µM.

On to `O=C1C=CC2(C=C1)OCC(=O)N2c1nc(-c2ccc3c(c2)Cc2ccccc2-3)nn1-c1ccc(C(F)(F)F)cc1`, for which the 50% inhibitory concentration (IC50) amounted to 0.13 µM.

As to `COc1ccc(-n2nc(-c3ccc4ccccc4c3)nc2N2C(=O)COC23C=CC(=O)C=C3)cc1`, the IC50 was found to be 0.2 µM.

Consider `O=C1C=CC2(C=C1)OCC(=O)N2c1nc(-c2ccc3ccccc3c2Br)nn1-c1ccccc1`, for which the IC50 was 0.29 µM.

Another series deals with MDA-MB-231. The experiment in a line: Induction of apoptosis in human MDA-MB-231 cells assessed as necrotic cells at 1 uM measured after 24 hrs by annexin V-FITC/propidium iodide staining based flow cytometry (reference value: 4.74%). Format: functional.
Conditions: not given
In the case of `COc1ccc(/C=C\c2cc(OC)c(OC)c(OC)c2)cc1O` [COMBRETASTATIN A4], the Activity is reported as 12.8%.

System in a further series: not listed separately
The experiment in a line: Toxicity in mouse implanted with mouse 4T1 cells assessed as change in body weight at 1 mg/kg, ip administered daily for 12 days measured daily during compound dosing. The conditions noted are these: in vivo, 288 h, time 12 day. Format: organism-based. In a few lines: as §1
Turning to `COc1cccc2c1C(=O)c1c(O)c3c(c(O)c1C2=O)C[C@@](O)(C(=O)CO)C[C@@H]3O[C@H]1C[C@H](N)[C@H](O)[C@H](C)O1` [DOXORUBICIN], the Activity entry was “Non-Toxic”.

Another series has as its system A549. The experiment in a line: Antiproliferative activity against human A549 cells assessed as reduction in cell viability measured after 5 days by beckman coulter counting method. The conditions noted are these: A549, 120 h. It counts as functional, cell-based. A digest of the protocol: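 Cells kept in DMEM with 10% FBS, 4 mM glutamine, 1 mM sodium pyruvate, penicillin/streptomycin and amphotericin, at 37 °C in 5% CO2. Seeded at 20,000 per well, then exposed to 5 concentrations for 5 days, with DMSO as vehicle. Viable cells counted on a cell viability analyzer. Viability expressed as treated/vehicle count, and IC50 taken from dose-response curves.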
Take `O=C1C=CC2(C=C1)OCCN2c1nc(-c2cccc3ccccc23)nn1-c1ccccc1`: the IC50 came to 0.43 µM.

Consider `COc1ccc(-n2nc(-c3ccc4ccccc4c3)nc2N2C(=O)C(C)OC23C=CC(=O)C=C3)cc1` (stereo not drawn), for which the concentration for half-maximal inhibition (IC50) came out at 0.86 µM.

As for `O=C1C=CC2(C=C1)OCC(=O)N2c1nc(-c2ccc3c(c2)Cc2ccccc2-3)nn1-c1ccccc1`, the IC50 was 0.15 µM.

Consider `Cc1ccc(-n2nc(-c3ccc4ccccc4c3)nc2N2C(=O)C(C)OC23C=CC(=O)C=C3)cc1` (stereo not drawn), for which the IC50 was determined as 1.21 µM.

As for `Cc1ccc(-n2nc(-c3ccc4ccccc4c3)nc2N2C(=O)COC23C=CC(=O)C=C3)cc1`, the IC50 is 0.11 µM.

Take `O=C1C=CC2(C=C1)OCC(=O)N2c1nc(-c2ccc3ccccc3c2)nn1-c1ccc2ccccc2c1`: the IC50 was 0.25 µM.

Take `O=C1C=CC2(C=C1)OCC(=O)N2c1nc(-c2ccc3c(c2)Cc2ccccc2-3)nn1-c1ccc(C(F)(F)F)cc1`: the IC50 was 0.18 µM.

Take `COc1ccc(-n2nc(-c3ccc4ccccc4c3)nc2N2C(=O)COC23C=CC(=O)C=C3)cc1`: the half-maximal inhibitory concentration (IC50) was 0.26 µM.

Consider `O=C1C=CC2(C=C1)OCC(=O)N2c1nc(-c2ccc3ccccc3c2Br)nn1-c1ccccc1`, for which the IC50 worked out at 0.1 µM.

In a further series the test system is MDA-MB-231. The experiment in a line: Cell cycle arrest in human MDA-MB-231 cells assessed as accumulation at S phase at 1 uM measured after 24 hrs by propidium iodide staining based flow cytometry (reference value: 19.84%). Format: functional.
Conditions: not given
Take `COc1ccc(/C=C\c2cc(OC)c(OC)c(OC)c2)cc1O` [COMBRETASTATIN A4]: the Activity is 27.34%.

For a further series, the system named is MDA-MB-231. The experiment in a line: Induction of apoptosis in human MDA-MB-231 cells assessed as early apoptotic cells at 1 uM measured after 24 hrs by annexin V-FITC/propidium iodide staining based flow cytometry (reference value: 1.49%).
Conditions: not given
Format: functional.
On to `COc1ccc(/C=C\c2cc(OC)c(OC)c(OC)c2)cc1O` [COMBRETASTATIN A4], for which the Activity came to 8.57%.
